Active and inactive are the calls of the source. No cut-off for these calls is given here.
What was measured:
MIA PaCa-2 [1] = assay: Induction of apoptosis signaling in human MIAPaCa2 cells at 5 times IC50 after 4 hrs by IPA analysis; assay type: functional, cell-based
MIA PaCa-2 [2] = assay: Induction of unfolded protein response in human MIAPaCa2 cells assessed as upregulation of DDIT3 gene expression after 4 hrs by Bru-seq analysis; assay type: functional, cell-based
MIA PaCa-2 [3] = assay: Cytotoxicity against gemcitabine-resistant human MIAPaCa2 cells assessed as decrease in cell proliferation after 72 hrs by MTT assay; assay type: functional, cell-based
How it was run: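 MTT assay. Cells (3000–8000/well) attached overnight in RPMI1640 with 10% FBS; the GR line was kept with 200 nM gemcitabine. Serial dilutions (30 nM–10 μM for most lines) were applied for 72 h. MTT was added at a final 300 μg/mL for 3 h at 37°C, formazan was dissolved in DMSO and A570 read. Inhibition = (1 − OD treated/OD control) × 100. IC50 given as mean ± SD, three independent experiments.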

MIA PaCa-2 [4] = assay: Downregulation of Sp3 gene expression in human MIAPaCa2 cells at IC50 to 5 times IC50 after 4 hrs by Bru-seq analysis; assay type: functional, cell-based
Mus musculus [5] = assay: Toxicity in NOD/SCID mouse xenografted with human MIAPaCa2 cells assessed as microscopic changes in pancreas at 5 mg/kg, ip administered 5 times a week until day 44 by hematoxylin and eosin staining-based inverted microscopic method; assay type: organism-based; settings: in vivo
How it was run: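 Necropsy after the 44-day ip course in MIA PaCa-2 xenograft-bearing NOD/SCID mice: heart, kidney, liver, lung, spleen and pancreas fixed in 10% neutral buffered formalin, paraffin-embedded, sectioned and stained with hematoxylin and eosin. Sections examined by inverted microscope at 20X, compared with vehicle-treated animals.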

PANC-1 [6] = assay: Induction of unfolded protein response in human PANC1 cells assessed as upregulation of CHOP expression at 2 uM by Western blot analysis; assay type: functional, cell-based; settings: TDE = time-dependent effect
How it was run: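 Cells (4×10^5) seeded in 60 mm dishes, cultured in RPMI1640 with 10% FBS, 5% CO2, 37°C, then compound-treated. Lysed 30 min at 4°C, BCA-quantified, 40 μg protein resolved by SDS-PAGE, transferred to PVDF, probed overnight at 4°C with primary antibodies (1:1000; GAPDH or actin loading control), then Dylight 800 secondary; fluorescence scanned. Bands normalized to loading control; mean ± SD, three independent experiments.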

Mus musculus [7] = assay: Induction of reactive oxygen species generation in tumor of NOD/SCID mouse xenografted with MIAPaCa2 cells assessed as upregulation of NQO1 expression at 5 mg/kg, ip administered 5 times a week until day 44 by Western blot method; assay type: functional, organism-based
PANC-1 [8] = assay: Induction of reactive oxygen species generation in human PANC1 cells assessed as upregulation of HO-1 expression at 2 uM after 4 to 24 hrs by Western blot analysis; assay type: functional, cell-based
How it was run: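 Immunoblotting. Cells (4×10^5) in 60 mm dishes were treated, lysed 30 min at 4°C and quantified by BCA. 40 μg protein was run on SDS-PAGE and transferred to PVDF. Primary antibodies (1:1000) incubated overnight at 4°C, then Dylight 800 secondary, with fluorescent scanning. Bands were normalized to GAPDH or actin loading controls. Mean ± SD, three independent experiments, Student's t-test.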

MIA PaCa-2 [9] = assay: Downregulation of Sp1 gene expression in human MIAPaCa2 cells at IC50 to 5 times IC50 after 4 hrs by Bru-seq analysis; assay type: functional, cell-based
MIA PaCa-2 [10] = assay: Induction of reactive oxygen species generation in human MIAPaCa2 cells assessed as upregulation of HMOX1 gene expression after 4 hrs by Bru-seq analysis; assay type: functional, cell-based
Mus musculus [11] = assay: Toxicity in NOD/SCID mouse xenografted with human MIAPaCa2 cells assessed as body weight loss at 5 mg/kg, ip administered 5 times a week until day 44 followed by dose escalation up to 20 mg/kg until day 67; assay type: organism-based; settings: in vivo
How it was run: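 After a 44-day course (ip, five days on/two off, in 5% DMSO/60% propylene glycol/35% saline), two mice per group stayed on study and dose was gradually raised from 5 to 20 mg/kg until day 67 in MIA PaCa-2 flank xenografts in NOD/SCID mice. Body weight monitored; mean ± SEM.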

MIA PaCa-2 [12] = assay: Induction of reactive oxygen species generation in human MIAPaCa2 cells at 1.1 to 10 uM after 24 hrs in presence of NAC by H2DCFDA reactivity assay; assay type: functional, cell-based
How it was run: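 H2DCFDA assay. Trypsinized MIA PaCa-2 cells in suspension were loaded with 20 μM H2DCFDA for 30 min at 37°C, washed and plated at 20,000/well. After 30 min they were treated with compound at 10, 3.3 or 1.1 μM. Fluorescence was read at 493/523 nm over time. DMSO basal and unstained controls were included. NAC pretreatment, where used, was 5 mM for 30 min. Duplicates, three independent experiments.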

O=C1C(Nc2ccc(-c3ccccc3)cc2)=CC(=O)c2ncncc21
Activity (MIA PaCa-2 [1]): Active
Activity (MIA PaCa-2 [2]): Dose-dependent effect
Activity (MIA PaCa-2 [3]): Dose-dependent effect
IC50 (MIA PaCa-2 [3]; MIA PaCa-2, 72 h): 1000 nM
Activity (MIA PaCa-2 [4]): inactive
Activity (Mus musculus [5]): Non-Toxic
Activity (PANC-1 [6]): Tde
Activity (Mus musculus [7]): Active
Activity (PANC-1 [8]): inactive
Activity (MIA PaCa-2 [9]): inactive
Activity (MIA PaCa-2 [10]): Dose-dependent effect
Activity (Mus musculus [11]): Non-Toxic
Activity (MIA PaCa-2 [12]): inactive
